Here are results for 33 compounds from ChEMBL document CHEMBL1150432 (J Med Chem, 2008).

Structures are written as SMILES. pIC50, pKi: −log10 of the molar value.

Assay [1] in a line: Displacement of [3H]5-hydroxytryptamine from rhesus monkey cloned 5HT1F receptor expressed in African green monkey COS7 cells by liquid scintillation counting. The class given is cell-based, Macaca mulatta. To be noted: cos-7. The procedure, abridged: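 Rhesus monkey 5-HT1F cloned by PCR into pcDNA3.1 and transiently transfected into COS-7 cells. Membranes prepared by homogenization in 50 mM Tris-HCl, 5 mM EDTA, pH 7.4. Filtered over GF/B and counted by liquid scintillation. Ki calculated via Cheng-Prusoff. Mean of more than two runs in duplicate or triplicate.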
For orientation: In a radioligand displacement assay an active substance lowers the binding of a labelled ligand.

In assay [2] the target is 5-hydroxytryptamine receptor 1B (Homo sapiens, UniProt P28222). The assay can be described thus: Displacement of [3H]5-hydroxytryptamine from human cloned 5HT1B receptor expressed in CHOK1 cells by liquid scintillation counting. The class given is cell-based, CHO-K1.
Assay [3] has as its target 5-hydroxytryptamine receptor 1D (Homo sapiens, UniProt P28221). Briefly: Displacement of [3H]5-hydroxytryptamine from human cloned 5HT1D receptor expressed in CHOK1 cells by liquid scintillation counting. The assay is classed as cell-based, CHO-K1. Summed up: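 Membranes from CHO-K1 cells expressing cloned human 5-HT1D were purchased. Stopped by filtration over GF/B filters and counted by liquid scintillation. Ki derived from IC50 by Cheng-Prusoff. Each value is the mean of more than two runs done in duplicate or triplicate.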

For assay [4], the target named is 5-hydroxytryptamine receptor 1B (Oryctolagus cuniculus) (UniProt P49144). Briefly: Antagonist activity at rabbit 5HT1B receptor assessed as inhibition of sumatriptan-induced saphenous vein contraction at 30 uM. The assay is classed as functional, tissue-based. Details: scale not given: the % may be the effect or the level left.
Assay [5] shares this target. Briefly: Agonist activity at rabbit 5HT1B receptor assessed as induction of saphenous vein contraction at 30 uM after 5 mins. The class given is functional, tissue-based.
Assay [6] has as its target T1, 5-hydroxytryptamine receptor 1A (Homo sapiens, UniProt P08908).
T1 sequence (P08908 whole entry): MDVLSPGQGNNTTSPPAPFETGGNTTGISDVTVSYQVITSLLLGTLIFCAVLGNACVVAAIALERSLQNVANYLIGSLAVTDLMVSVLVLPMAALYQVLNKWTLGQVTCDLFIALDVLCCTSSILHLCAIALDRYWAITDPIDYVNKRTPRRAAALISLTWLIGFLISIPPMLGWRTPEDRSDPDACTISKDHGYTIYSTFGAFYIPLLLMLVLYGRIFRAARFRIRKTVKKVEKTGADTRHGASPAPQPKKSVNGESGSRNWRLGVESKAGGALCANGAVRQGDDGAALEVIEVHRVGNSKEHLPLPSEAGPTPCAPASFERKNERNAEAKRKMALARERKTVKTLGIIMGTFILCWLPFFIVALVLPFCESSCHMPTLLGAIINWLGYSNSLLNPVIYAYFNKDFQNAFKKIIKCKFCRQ
Briefly: Binding affinity to 5HT1A receptor.

A short description of assay [7]: Displacement of [3H]5-hydroxytryptamine from human cloned 5HT1D receptor expressed in CHOK1 cells by liquid scintillation counting. To be noted: cho-k1.

Chain of 5-hydroxytryptamine receptor 1B (P28222 whole entry): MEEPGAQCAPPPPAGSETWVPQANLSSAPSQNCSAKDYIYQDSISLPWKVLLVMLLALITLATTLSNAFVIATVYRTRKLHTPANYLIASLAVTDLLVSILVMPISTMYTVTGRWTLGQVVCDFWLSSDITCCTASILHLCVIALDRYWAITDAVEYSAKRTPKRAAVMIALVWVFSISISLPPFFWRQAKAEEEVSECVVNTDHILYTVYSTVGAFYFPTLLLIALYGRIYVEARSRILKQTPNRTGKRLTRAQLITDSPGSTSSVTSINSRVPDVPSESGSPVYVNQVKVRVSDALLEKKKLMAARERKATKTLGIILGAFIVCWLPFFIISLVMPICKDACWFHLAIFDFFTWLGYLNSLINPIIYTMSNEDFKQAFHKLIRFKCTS
Chain of 5-hydroxytryptamine receptor 1D (P28221 whole entry): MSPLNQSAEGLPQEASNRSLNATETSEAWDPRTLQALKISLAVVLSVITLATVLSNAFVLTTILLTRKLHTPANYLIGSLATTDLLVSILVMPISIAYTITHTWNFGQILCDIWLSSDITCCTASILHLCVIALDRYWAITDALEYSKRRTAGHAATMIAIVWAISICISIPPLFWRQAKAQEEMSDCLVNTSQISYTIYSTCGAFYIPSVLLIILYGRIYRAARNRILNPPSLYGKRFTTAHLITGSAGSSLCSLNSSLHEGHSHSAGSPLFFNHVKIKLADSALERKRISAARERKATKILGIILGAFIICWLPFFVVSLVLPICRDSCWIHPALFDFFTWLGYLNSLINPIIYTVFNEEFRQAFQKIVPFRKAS
Chain of 5-hydroxytryptamine receptor 1B (Oryctolagus cuniculus) (P49144 whole entry): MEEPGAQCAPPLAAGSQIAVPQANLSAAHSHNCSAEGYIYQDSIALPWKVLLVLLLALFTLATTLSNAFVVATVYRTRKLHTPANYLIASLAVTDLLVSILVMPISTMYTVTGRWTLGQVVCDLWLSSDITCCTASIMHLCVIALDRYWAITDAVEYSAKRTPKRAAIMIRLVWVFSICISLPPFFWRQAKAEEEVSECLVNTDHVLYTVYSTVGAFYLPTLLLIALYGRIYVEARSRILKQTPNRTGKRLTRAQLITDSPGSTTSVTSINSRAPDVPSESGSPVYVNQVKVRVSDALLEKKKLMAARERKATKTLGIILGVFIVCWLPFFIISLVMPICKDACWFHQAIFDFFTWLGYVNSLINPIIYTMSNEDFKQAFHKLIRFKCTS

As a reminder, the pKi is the negative decadic logarithm of the Ki, by convention in mol/L. Compound `CN1CCC(c2c[nH]c3ccc(NC(=O)c4ccc(F)cc4)cc23)CC1` gave a pKi in assay [1] of 8.52.

With `NC(=O)C(CN1CCC(c2c[nH]c3ccc(NC(=O)c4ccc(F)cc4)cc23)CC1)N1CCC(c2c[nH]c3ccc(NC(=O)c4ccc(F)cc4)cc23)CC1` (centres undefined), the figures for the pKi in assay [1], in assay [2] and in assay [3] were 7.32, less than 6.00 and less than 6.00, respectively.

Take `CN1CCC(c2c[nH]c3ccc(NC(=O)CCCCCCCCCCCCC(=O)Nc4ccc5[nH]cc(C6CCN(C)CC6)c5c4)cc23)CC1`: the Activity stood at 58% in assay [4] and 24% in assay [5]. Further, the pKi was less than 5.00 in assay [1], 9.30 in assay [2] and 8.77 in assay [3].

Usually pIC50 stands for −log10 of the IC50, conventionally taken in molar units. On to `NC(=O)c1ccc2[nH]cc(C3=CCC(NCCCCCCCNC4CC=C(c5c[nH]c6ccc(C(N)=O)cc56)CC4)CC3)c2c1` (centres undefined), for which the pIC50 in assay [6] was 8.74; in assay [7], 10.30.

In the case of `O=C(Nc1ccc2[nH]cc(C3CCN(CCN4CCCCC4)CC3)c2c1)c1ccc(F)cc1`, the pKi in assay [1], in assay [2] and in assay [3] was less than 6.00 each time.

As for `O=C(Nc1ccc2[nH]cc(C3CCN(CC(N4CCC(c5c[nH]c6ccc(NC(=O)c7ccc(F)cc7)cc56)CC4)C(F)(F)F)CC3)c2c1)c1ccc(F)cc1` (centres undefined), the negative-log Ki (pKi) in assay [1] is 7.62; in assay [2], less than 6.00; in assay [3], less than 6.00.

Consider `O=C(Nc1ccc2[nH]cc(C3CCN(CCN4CCC(c5c[nH]c6ccc(NC(=O)c7ccc(F)cc7)cc56)CC4)CC3)c2c1)c1ccc(F)cc1`, for which the pKi was less than 5.00 in assay [1], less than 5.00 in assay [2] and 6.66 in assay [3].

For the compound `CN(C)CCCN1CCC(c2c[nH]c3ccc(NC(=O)c4ccc(F)cc4)cc23)CC1`, the pKi is 6.91 in assay [1], less than 6.00 in assay [2] and less than 6.00 in assay [3].

For the compound `O=C(Nc1ccc2[nH]cc(C3CCN(C/C=C/CN4CCC(c5c[nH]c6ccc(NC(=O)c7ccc(F)cc7)cc56)CC4)CC3)c2c1)c1ccc(F)cc1`, the figures for the pKi in assay [1], in assay [2] and in assay [3] were less than 6.00, 6.99 and 7.62, respectively.

As for `CNS(=O)(=O)Cc1ccc2[nH]cc(CCN(C)C)c2c1`, the pKi in assay [1] is 6.63.

As for `O=C(Nc1ccc2[nH]cc(C3CCN(CCCCCCN4CCC(c5c[nH]c6ccc(NC(=O)c7ccc(F)cc7)cc56)CC4)CC3)c2c1)c1ccc(F)cc1`, the pKi in assay [1] was less than 5.00; in assay [2], 7.00; in assay [3], 9.22.

`O=C(Nc1ccc2[nH]cc(C3CCN(Cc4cccc(CN5CCC(c6c[nH]c7ccc(NC(=O)c8ccc(F)cc8)cc67)CC5)c4)CC3)c2c1)c1ccc(F)cc1`: the pKi in assay [1] is less than 6.00; in assay [2] it was 6.34; in assay [3], 6.82.

On to `O=C(Nc1ccc2[nH]cc(C3CCN(CCCCCCCCCCN4CCC(c5c[nH]c6ccc(NC(=O)c7ccc(F)cc7)cc56)CC4)CC3)c2c1)c1ccc(F)cc1`, for which the pKi in assay [1] is less than 5.00; in assay [2], 7.42; in assay [3], 7.89.

In the case of `O=C(Nc1ccc2[nH]cc(C3CCN(CCCCCCCCCCCCN4CCC(c5c[nH]c6ccc(NC(=O)c7ccc(F)cc7)cc56)CC4)CC3)c2c1)c1ccc(F)cc1`, the pKi in assay [1] is less than 5.00; in assay [2] it was less than 5.00; in assay [3], 7.89.

Take `O=C(Nc1ccc2[nH]cc(C3CCN(CCO)CC3)c2c1)c1ccc(F)cc1`: the pKi was 8.05 in assay [1], less than 6.00 in assay [2] and less than 6.00 in assay [3].

For `CN1CCC(c2c[nH]c3ccc(NC(=O)CCCCCCCCCCCC(=O)Nc4ccc5[nH]cc(C6CCN(C)CC6)c5c4)cc23)CC1`, the pKi in assay [1] is less than 5.00; in assay [2], 10.00; in assay [3], 8.85.

As to `O=C(Nc1ccc2[nH]cc(C3CCN(CCOCCOCCN4CCC(c5c[nH]c6ccc(NC(=O)c7ccc(F)cc7)cc56)CC4)CC3)c2c1)c1ccc(F)cc1`, the pKi is 7.57 in assay [1], 7.74 in assay [2] and 8.82 in assay [3].

For the compound `CN1CCC(c2c[nH]c3ccc(N)cc23)CC1`, the pKi in assay [1] is less than 5.00; in assay [2] it was 6.45; in assay [3], 7.40.

On to `CN1CCC(c2c[nH]c3ccc(NC(=O)CCCCCCCCCCCCCCC(=O)Nc4ccc5[nH]cc(C6CCN(C)CC6)c5c4)cc23)CC1`, for which the values for the pKi in assay [1], in assay [2] and in assay [3] were less than 5.00, 9.09 and 7.95, respectively.

On to `NCCc1c[nH]c2ccc(O)cc12` [SEROTONIN], for which the pKi in assay [1] was 7.46.

`O=C(Nc1ccc2[nH]cc(C3CCN(CCOCCOCCOCCN4CCC(c5c[nH]c6ccc(NC(=O)c7ccc(F)cc7)cc56)CC4)CC3)c2c1)c1ccc(F)cc1`: the results for the pKi in assay [1], in assay [2] and in assay [3] were 7.55, 7.49 and 8.41, respectively.

As for `O=C(Nc1ccc2[nH]cc(C3CCN(Cc4ccccc4)CC3)c2c1)c1ccc(F)cc1`, the figures for the pKi in assay [1], in assay [2] and in assay [3] were 7.49, less than 6.00 and less than 6.00, respectively.

Consider `CCCCCCCCN1CCC(c2c[nH]c3ccc(NC(=O)c4ccc(F)cc4)cc23)CC1`, for which the negative logarithm of the Ki (pKi) in assay [1] is less than 5.00; in assay [2], less than 6.00; in assay [3], less than 6.00.

Take `CN1CCC(c2c[nH]c3ccc(NC(=O)CCCCCCCCC(=O)Nc4ccc5[nH]cc(C6CCN(C)CC6)c5c4)cc23)CC1`: the figures for the pKi in assay [1], in assay [2] and in assay [3] were less than 5.00, 9.10 and 9.02, respectively.

In the case of `O=C(Nc1ccc2[nH]cc(C3CCN(CCCN4CCC(c5c[nH]c6ccc(NC(=O)c7ccc(F)cc7)cc56)CC4)CC3)c2c1)c1ccc(F)cc1`, the pKi in assay [1] was less than 5.00; in assay [2], less than 5.00; in assay [3] it was 7.10.

As for `O=C(O)CCCCCCCCCN1CCC(c2c[nH]c3ccc(NC(=O)c4ccc(F)cc4)cc23)CC1`, the negative logarithm of the Ki (pKi) in assay [1], in assay [2] and in assay [3] was less than 6.00 in each case.

In the case of `CN1CCC(c2c[nH]c3ccc(NC(=O)CCCCCCC(=O)Nc4ccc5[nH]cc(C6CCN(C)CC6)c5c4)cc23)CC1`, the results for the pKi in assay [1], in assay [2] and in assay [3] were less than 5.00, 8.89 and 9.05, respectively.

On to `CN1CCC(c2c[nH]c3ccc(NC(=O)CCCCCCCCCC(=O)Nc4ccc5[nH]cc(C6CCN(C)CC6)c5c4)cc23)CC1`, for which the pKi in assay [1] was less than 5.00; in assay [2], 8.89; in assay [3], 9.05.

For `CN1CCC(c2c[nH]c3ccc(NC(=O)CCCC(=O)Nc4ccc5[nH]cc(C6CCN(C)CC6)c5c4)cc23)CC1`, the pKi in assay [1] is less than 5.00; in assay [2] it was 9.12; in assay [3] it was 9.02.

Consider `O=C(Nc1ccc2[nH]cc(C3CCN(CCCCCCCCCCCN4CCC(c5c[nH]c6ccc(NC(=O)c7ccc(F)cc7)cc56)CC4)CC3)c2c1)c1ccc(F)cc1`, for which the pKi in assay [1] is less than 5.00; in assay [2] it was 6.90; in assay [3], 7.89.

Take `CN1CCC(c2c[nH]c3ccc(NC(=O)CC(=O)Nc4ccc5[nH]cc(C6CCN(C)CC6)c5c4)cc23)CC1`: the pKi was less than 5.00 in assay [1], 7.80 in assay [2] and 8.47 in assay [3].

On to `CN1CCC(c2c[nH]c3ccc(NC(=O)CCCCCCCCCCCCCC(=O)Nc4ccc5[nH]cc(C6CCN(C)CC6)c5c4)cc23)CC1`, for which the pKi in assay [1] is less than 5.00; in assay [2] it was 9.24; in assay [3], 8.64.

In the case of `O=C(Nc1ccc2[nH]cc(C3CCN(CCCCCCCCCN4CCC(c5c[nH]c6ccc(NC(=O)c7ccc(F)cc7)cc56)CC4)CC3)c2c1)c1ccc(F)cc1`, the figures for the pKi in assay [1], in assay [2] and in assay [3] were less than 5.00, 6.90 and 9.00, respectively.
